{"source": "ChEMBL document CHEMBL1681705", "about": "“Optimisation of ITK inhibitors through successive iterative design cycles” (Bioorg Med Chem Lett, 2011)", "key": {"[1]": {"target": "Protein kinase C alpha type (Homo sapiens) (UniProt P17252)", "test": "Inhibition of PKCalpha at 1 uM; values are per cent of control"}, "[2]": {"target": "Mitogen-activated protein kinase 8 (Homo sapiens) (UniProt P45983)", "sequence (P45983 whole entry)": "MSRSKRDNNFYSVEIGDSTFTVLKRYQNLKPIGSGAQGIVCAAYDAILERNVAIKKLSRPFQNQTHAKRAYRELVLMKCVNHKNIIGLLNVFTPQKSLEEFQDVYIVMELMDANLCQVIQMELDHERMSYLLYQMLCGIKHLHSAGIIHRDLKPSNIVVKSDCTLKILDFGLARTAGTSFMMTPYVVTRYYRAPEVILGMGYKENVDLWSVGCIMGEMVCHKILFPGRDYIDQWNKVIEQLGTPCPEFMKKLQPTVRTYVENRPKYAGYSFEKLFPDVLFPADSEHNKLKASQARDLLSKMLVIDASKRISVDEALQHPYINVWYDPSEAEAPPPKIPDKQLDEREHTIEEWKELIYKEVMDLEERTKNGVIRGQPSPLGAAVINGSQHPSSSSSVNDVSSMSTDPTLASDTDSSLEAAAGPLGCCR", "test": "Inhibition of JNK1a1 at 1 uM", "method_in_brief": "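Single-point profiling in a panel of 108 kinases. Each selected inhibitor was tested at two concentrations, 0.1 and 1.0 micromolar. Values are reported as inhibition at each concentration.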"}, "[3]": {"target": "MAP kinase-interacting serine/threonine-protein kinase 2 (Homo sapiens) (UniProt Q9HBH9)", "test": "Inhibition of Mnk2 at 1 uM; values are per cent of control"}, "[4]": {"target": "CDK6/cyclin D3 (Homo sapiens) (UniProt P30281+Q00534)", "test": "Inhibition of CDK6/cyclin D3 at 0.1 uM; values are per cent of control"}, "[5]": {"target": "Serine/threonine-protein kinase pim-2 (Homo sapiens) (UniProt Q9P1W9)", "test": "Inhibition of Pim-2 at 0.1 uM; values are per cent of control"}, "[6]": {"target": "Tyrosine-protein kinase Fyn (Homo sapiens) (UniProt P06241)", "sequence (P06241 2-537 limits assumed)": "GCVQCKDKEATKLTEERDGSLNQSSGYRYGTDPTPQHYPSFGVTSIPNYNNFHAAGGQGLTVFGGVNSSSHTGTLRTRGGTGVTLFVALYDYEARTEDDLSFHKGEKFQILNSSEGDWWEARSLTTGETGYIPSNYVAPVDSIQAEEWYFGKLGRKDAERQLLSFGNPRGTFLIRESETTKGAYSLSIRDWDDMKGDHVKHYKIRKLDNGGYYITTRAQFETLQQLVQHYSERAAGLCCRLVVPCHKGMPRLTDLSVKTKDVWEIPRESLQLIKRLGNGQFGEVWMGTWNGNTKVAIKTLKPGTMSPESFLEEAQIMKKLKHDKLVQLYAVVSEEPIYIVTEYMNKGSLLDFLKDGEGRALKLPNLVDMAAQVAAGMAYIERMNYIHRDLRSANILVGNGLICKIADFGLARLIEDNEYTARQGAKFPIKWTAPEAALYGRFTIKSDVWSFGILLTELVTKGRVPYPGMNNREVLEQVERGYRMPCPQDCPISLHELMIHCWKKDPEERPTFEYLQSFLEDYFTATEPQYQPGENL", "test": "Inhibition of Fyn at 0.1 uM; values are per cent of control"}, "[7]": {"test": "Inhibition of JNK2a2 at 0.1 uM", "settings": "values are per cent of control"}, "[8]": {"target": "3-phosphoinositide-dependent protein kinase 1 (Homo sapiens) (UniProt O15530)", "sequence (O15530 whole entry, looked up)": "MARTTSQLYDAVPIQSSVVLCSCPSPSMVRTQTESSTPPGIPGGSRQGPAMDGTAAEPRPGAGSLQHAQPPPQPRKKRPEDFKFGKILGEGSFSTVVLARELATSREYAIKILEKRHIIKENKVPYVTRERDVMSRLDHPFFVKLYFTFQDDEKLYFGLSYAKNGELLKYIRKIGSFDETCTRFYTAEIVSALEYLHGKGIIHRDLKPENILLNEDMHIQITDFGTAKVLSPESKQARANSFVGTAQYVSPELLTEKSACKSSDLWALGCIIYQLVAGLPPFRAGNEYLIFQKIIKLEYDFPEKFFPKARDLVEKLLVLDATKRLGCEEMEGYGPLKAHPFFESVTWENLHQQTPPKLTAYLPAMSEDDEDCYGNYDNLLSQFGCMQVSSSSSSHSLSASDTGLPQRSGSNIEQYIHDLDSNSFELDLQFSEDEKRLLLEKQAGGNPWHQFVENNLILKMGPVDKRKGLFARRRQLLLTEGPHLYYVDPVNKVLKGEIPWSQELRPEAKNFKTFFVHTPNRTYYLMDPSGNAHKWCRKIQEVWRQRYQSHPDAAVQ", "test": "Inhibition of PDK1 at 1 uM; values are per cent of control"}, "[9]": {"target": "T1, Ephrin type-B receptor 1 (Homo sapiens) (UniProt P54762)", "T1 sequence (whole entry)": "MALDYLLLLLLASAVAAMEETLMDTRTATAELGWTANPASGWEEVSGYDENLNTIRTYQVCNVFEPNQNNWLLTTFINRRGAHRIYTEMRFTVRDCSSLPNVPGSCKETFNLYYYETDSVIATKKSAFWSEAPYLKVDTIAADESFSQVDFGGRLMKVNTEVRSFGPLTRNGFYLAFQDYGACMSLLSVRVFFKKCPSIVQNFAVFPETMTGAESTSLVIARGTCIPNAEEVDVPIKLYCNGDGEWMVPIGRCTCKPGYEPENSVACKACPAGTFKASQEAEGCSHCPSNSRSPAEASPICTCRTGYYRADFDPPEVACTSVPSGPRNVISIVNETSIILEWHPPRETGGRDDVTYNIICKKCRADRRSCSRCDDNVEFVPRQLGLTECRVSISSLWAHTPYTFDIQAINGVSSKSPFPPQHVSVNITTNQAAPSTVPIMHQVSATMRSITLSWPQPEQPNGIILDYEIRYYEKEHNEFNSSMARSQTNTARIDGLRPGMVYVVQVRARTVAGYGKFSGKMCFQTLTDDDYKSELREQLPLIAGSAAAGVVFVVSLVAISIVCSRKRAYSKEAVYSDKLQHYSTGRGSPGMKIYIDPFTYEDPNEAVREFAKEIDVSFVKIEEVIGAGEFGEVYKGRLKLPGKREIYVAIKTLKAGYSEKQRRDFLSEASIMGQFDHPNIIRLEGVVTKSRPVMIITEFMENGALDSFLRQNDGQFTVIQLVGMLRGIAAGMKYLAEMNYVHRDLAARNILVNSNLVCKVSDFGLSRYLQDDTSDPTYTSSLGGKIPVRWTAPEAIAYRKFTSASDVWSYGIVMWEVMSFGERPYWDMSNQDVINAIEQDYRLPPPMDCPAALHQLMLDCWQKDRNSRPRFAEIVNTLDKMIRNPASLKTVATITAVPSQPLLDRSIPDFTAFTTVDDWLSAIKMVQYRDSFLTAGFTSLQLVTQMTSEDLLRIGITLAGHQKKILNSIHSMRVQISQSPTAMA", "test": "Inhibition of EphB1 at 1 uM; values are per cent of control"}, "[10]": {"target": "T2, Dual specificity mitogen-activated protein kinase kinase 7 (Homo sapiens) (UniProt O14733)", "T2 sequence (whole entry)": "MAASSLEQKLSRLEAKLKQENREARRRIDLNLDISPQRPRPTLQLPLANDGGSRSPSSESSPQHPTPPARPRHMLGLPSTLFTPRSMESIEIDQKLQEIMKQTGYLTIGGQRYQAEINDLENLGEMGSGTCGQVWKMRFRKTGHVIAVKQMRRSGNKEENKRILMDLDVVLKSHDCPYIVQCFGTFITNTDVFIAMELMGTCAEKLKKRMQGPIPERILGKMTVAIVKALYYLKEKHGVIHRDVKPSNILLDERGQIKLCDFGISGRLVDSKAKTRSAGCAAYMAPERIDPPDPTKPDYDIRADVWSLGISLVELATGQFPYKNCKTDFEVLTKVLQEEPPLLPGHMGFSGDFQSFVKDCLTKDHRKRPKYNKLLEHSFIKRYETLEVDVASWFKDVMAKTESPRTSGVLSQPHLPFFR", "test": "Inhibition of MKK7beta at 1 uM", "method_in_brief": "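Single-point screen within a 108-kinase selectivity panel. Each kinase was tested with inhibitor at 0.1 and 1.0 micromolar, and activity was recorded as percent inhibition.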"}, "[11]": {"target": "Proto-oncogene tyrosine-protein kinase Src (Homo sapiens) (UniProt P12931)", "test": "Inhibition of c-SRC at 1 uM; values are per cent of control"}, "[12]": {"target": "Protein-tyrosine kinase 2-beta (Homo sapiens) (UniProt Q14289)", "sequence (Q14289 whole entry, looked up)": "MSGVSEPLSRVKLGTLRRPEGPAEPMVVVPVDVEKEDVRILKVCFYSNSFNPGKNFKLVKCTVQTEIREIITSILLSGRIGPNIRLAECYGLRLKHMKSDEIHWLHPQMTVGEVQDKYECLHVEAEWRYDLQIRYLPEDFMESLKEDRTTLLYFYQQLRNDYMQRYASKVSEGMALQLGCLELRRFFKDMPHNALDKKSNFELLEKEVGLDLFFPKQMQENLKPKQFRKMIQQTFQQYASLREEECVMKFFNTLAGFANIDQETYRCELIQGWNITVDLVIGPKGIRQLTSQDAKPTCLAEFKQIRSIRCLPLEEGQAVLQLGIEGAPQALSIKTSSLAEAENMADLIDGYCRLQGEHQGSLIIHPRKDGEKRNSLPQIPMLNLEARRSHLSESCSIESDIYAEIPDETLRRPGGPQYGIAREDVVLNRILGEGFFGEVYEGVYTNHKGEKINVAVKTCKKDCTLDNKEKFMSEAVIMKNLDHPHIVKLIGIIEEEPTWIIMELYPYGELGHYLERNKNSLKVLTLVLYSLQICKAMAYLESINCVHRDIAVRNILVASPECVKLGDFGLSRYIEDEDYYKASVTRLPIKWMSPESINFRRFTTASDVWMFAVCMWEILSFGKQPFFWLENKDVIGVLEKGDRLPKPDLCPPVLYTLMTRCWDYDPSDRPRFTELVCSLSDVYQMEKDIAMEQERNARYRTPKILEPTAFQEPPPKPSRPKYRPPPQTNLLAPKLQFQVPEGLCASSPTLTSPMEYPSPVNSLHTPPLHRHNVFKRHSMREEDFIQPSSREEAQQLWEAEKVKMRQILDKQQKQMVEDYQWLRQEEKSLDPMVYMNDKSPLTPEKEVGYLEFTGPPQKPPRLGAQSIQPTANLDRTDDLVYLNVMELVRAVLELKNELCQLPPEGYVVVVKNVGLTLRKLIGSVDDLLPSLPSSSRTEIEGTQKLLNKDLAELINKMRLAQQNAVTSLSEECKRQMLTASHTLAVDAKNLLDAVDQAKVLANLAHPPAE", "test": "Inhibition of Pyk2 at 0.1 uM; values are per cent of control"}, "[13]": {"target": "Receptor-interacting serine/threonine-protein kinase 2 (Homo sapiens) (UniProt O43353)", "sequence (O43353 whole entry)": "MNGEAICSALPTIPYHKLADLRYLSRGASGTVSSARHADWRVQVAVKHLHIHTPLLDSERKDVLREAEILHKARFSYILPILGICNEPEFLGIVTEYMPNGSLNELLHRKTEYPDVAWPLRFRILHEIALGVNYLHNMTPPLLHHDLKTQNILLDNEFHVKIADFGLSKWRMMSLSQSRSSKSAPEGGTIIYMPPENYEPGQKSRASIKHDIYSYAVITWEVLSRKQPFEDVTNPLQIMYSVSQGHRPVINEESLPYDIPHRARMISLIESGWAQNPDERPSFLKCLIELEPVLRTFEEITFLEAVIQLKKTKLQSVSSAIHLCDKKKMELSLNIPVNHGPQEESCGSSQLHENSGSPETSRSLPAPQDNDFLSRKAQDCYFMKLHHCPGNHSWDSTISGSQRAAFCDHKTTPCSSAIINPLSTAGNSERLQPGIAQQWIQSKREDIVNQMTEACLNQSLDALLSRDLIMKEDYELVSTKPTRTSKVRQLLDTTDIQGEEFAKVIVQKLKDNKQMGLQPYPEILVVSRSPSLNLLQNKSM", "test": "Inhibition of RIPK2 at 0.1 uM; values are per cent of control"}, "[14]": {"target": "Mitogen-activated protein kinase 11 (Homo sapiens) (UniProt Q15759)", "sequence (Q15759 whole entry)": "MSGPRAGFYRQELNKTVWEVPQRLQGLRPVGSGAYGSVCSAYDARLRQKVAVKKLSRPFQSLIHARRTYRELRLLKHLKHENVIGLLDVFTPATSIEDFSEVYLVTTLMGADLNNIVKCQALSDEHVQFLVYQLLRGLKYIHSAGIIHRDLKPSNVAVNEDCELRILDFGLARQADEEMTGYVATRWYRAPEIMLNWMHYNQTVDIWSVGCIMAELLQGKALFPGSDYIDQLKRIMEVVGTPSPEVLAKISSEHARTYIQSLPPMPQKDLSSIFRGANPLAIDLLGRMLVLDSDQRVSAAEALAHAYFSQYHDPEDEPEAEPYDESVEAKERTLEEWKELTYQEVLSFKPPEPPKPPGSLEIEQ", "test": "Inhibition of SAPK2b at 0.1 uM; values are per cent of control"}, "[15]": {"target": "Dual specificity mitogen-activated protein kinase kinase 1 (Homo sapiens) (UniProt Q02750)", "test": "Inhibition of MEK1 at 1 uM; values are per cent of control"}, "[16]": {"target": "Tyrosine-protein kinase CSK (Homo sapiens) (UniProt P41240)", "sequence (P41240 2-450 limits assumed)": "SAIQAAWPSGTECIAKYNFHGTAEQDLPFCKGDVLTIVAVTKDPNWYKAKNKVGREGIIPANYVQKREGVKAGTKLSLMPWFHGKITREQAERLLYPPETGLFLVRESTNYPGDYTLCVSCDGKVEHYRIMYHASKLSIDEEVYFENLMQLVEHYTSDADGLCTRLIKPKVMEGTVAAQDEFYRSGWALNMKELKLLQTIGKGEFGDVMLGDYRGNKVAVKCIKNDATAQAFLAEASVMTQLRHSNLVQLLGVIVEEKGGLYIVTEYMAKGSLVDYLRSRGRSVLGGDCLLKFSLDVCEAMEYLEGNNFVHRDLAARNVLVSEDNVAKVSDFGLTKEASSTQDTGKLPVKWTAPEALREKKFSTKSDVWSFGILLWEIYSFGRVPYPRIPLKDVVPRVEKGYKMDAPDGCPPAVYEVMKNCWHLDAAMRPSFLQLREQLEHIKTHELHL", "test": "Inhibition of CSK at 0.1 uM; values are per cent of control"}, "[17]": {"target": "Angiopoietin-1 receptor (Homo sapiens) (UniProt Q02763)", "test": "Inhibition of Tie2 at 1 uM; values are per cent of control"}, "[18]": {"target": "Mitogen-activated protein kinase 14 (Homo sapiens) (UniProt Q16539)", "sequence (Q16539 whole entry)": "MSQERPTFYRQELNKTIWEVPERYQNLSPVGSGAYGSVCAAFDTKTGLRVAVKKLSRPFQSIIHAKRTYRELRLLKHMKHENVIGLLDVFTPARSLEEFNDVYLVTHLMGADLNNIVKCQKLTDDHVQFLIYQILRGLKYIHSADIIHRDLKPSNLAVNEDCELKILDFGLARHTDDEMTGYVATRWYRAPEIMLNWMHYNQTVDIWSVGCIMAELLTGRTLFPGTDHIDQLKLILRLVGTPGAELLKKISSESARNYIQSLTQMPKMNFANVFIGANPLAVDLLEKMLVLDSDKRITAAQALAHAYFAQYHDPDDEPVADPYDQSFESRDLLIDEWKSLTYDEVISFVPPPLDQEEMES", "test": "Inhibition of SAPK2a at 1 uM"}}}
{"smiles": "Cc1ccc2cc(-c3n[nH]c4ccc(NC5CCNC5)cc34)[nH]c2c1", "note": "(stereo unspecified)", "values": [{"measurement": "residual activity", "setting": "[1]", "result": 27, "unit": "%"}, {"measurement": "inhibition", "setting": "[2]", "result": 73, "unit": "%"}, {"measurement": "residual activity", "setting": "[3]", "result": 14, "unit": "%"}, {"measurement": "residual activity", "setting": "[4]", "result": 70, "unit": "%"}, {"measurement": "residual activity", "setting": "[5]", "result": 99, "unit": "%"}, {"measurement": "residual activity", "setting": "[6]", "result": 1, "unit": "%"}, {"measurement": "residual activity", "setting": "[7]", "result": 103, "unit": "%"}, {"measurement": "residual activity", "setting": "[8]", "result": 10, "unit": "%"}, {"measurement": "residual activity", "setting": "[9]", "result": 5, "unit": "%"}, {"measurement": "inhibition", "setting": "[10]", "result": 52, "unit": "%"}, {"measurement": "residual activity", "setting": "[11]", "result": 5, "unit": "%"}, {"measurement": "residual activity", "setting": "[12]", "result": 71, "unit": "%"}, {"measurement": "residual activity", "setting": "[13]", "result": 87, "unit": "%"}, {"measurement": "residual activity", "setting": "[14]", "result": 100, "unit": "%"}, {"measurement": "residual activity", "setting": "[15]", "result": 13, "unit": "%"}, {"measurement": "residual activity", "setting": "[16]", "result": 107, "unit": "%"}, {"measurement": "residual activity", "setting": "[17]", "result": 1, "unit": "%"}, {"measurement": "inhibition", "setting": "[18]", "result": 99, "unit": "%"}]}
{"smiles": "Cc1ccc2cc(-c3n[nH]c4ccc(NC5CCN(Cc6ccccc6)CC5)cc34)[nH]c2c1", "values": [{"measurement": "residual activity", "setting": "[1]", "result": 36, "unit": "%"}, {"measurement": "inhibition", "setting": "[2]", "result": 76, "unit": "%"}, {"measurement": "residual activity", "setting": "[3]", "result": 44, "unit": "%"}, {"measurement": "residual activity", "setting": "[4]", "result": 80, "unit": "%"}, {"measurement": "residual activity", "setting": "[5]", "result": 98, "unit": "%"}, {"measurement": "residual activity", "setting": "[6]", "result": 30, "unit": "%"}, {"measurement": "residual activity", "setting": "[7]", "result": 93, "unit": "%"}, {"measurement": "residual activity", "setting": "[8]", "result": 40, "unit": "%"}, {"measurement": "residual activity", "setting": "[9]", "result": 12, "unit": "%"}, {"measurement": "inhibition", "setting": "[10]", "result": 95, "unit": "%"}, {"measurement": "residual activity", "setting": "[11]", "result": 1, "unit": "%"}, {"measurement": "residual activity", "setting": "[12]", "result": 66, "unit": "%"}, {"measurement": "residual activity", "setting": "[13]", "result": 94, "unit": "%"}, {"measurement": "residual activity", "setting": "[14]", "result": 100, "unit": "%"}, {"measurement": "residual activity", "setting": "[15]", "result": 87, "unit": "%"}, {"measurement": "residual activity", "setting": "[16]", "result": 105, "unit": "%"}, {"measurement": "residual activity", "setting": "[17]", "result": 8, "unit": "%"}, {"measurement": "inhibition", "setting": "[18]", "result": 97, "unit": "%"}]}
